The structures appear in SMILES notation. Calls of active or inactive are those of the source. No cut-off for these calls is given here.

In general, ED50 refers to the midpoint of the dose-response relation.

The first assay is filed under the species Mus musculus. Nature of the assay: Evaluated for antidepressant activity by its ability to inhibit tetrabenazine-induced (TBZ) ptosis in mice; Inactive. The format is functional, organism-based.
Details: not given
Take `CNCCCN1c2ccccc2N2CCc3cc(Cl)cc(c32)C1C` (stereo unspecified): the ED50 result was “inactive”.

Turning to `CNCC(=O)N1c2ccccc2N2CCc3cc(Cl)cc(c32)C1C` (stereo unspecified), the ED50 entry was “inactive”.

On to `CNCCC(=O)N1c2ccccc2N2CCc3cc(Cl)cc(c32)C1C` (stereo unspecified), for which the ED50 result is “inactive”.

`CC1c2cc(Cl)cc3c2N(CC3)c2ccccc2N1C(=O)CCN(C)C` (stereo unspecified): the ED50 result is “inactive”.

Turning to `CC1c2cc(Cl)cc3c2N(CC3)c2ccccc2N1C(=O)CN(C)C` (stereo unspecified), the ED50 result was “inactive”.

For the molecule `CNCCN1c2ccccc2N2CCc3cc(Cl)cc(c32)C1C` (stereo unspecified), the ED50 entry is “inactive”.

Tested on in another assay: not listed separately
Nature of the assay: Evaluated for antidepressant activity by its ability to inhibit tetrabenazine-induced (TBZ) ptosis in mice. The format is functional. Particulars: Mus musculus. The essentials: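 Mice given tetrabenazine to induce ptosis; inhibition of ptosis scored. Compounds were screened at 20 mg/kg ip. […] ">20" marks activity at the 20 mg/kg ip screening dose without a dose-response run.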
`Br.Br.CC1c2cccc3c2N(CC3)c2ccccc2N1CCN` (stereo unspecified) had an ED50 of 2.2 mg/kg.

`CC1c2cccc3c2N(CC3)c2ccccc2N1C(=O)CCN1CCCCC1` (stereo unspecified) came in with a median effective dose (ED50) greater than 20 mg/kg.

On to `CN(C)CCC=C1c2ccccc2CCc2ccccc21` [AMITRIPTYLINE], for which the 50% effect level (ED50) was put at a dose of 4.5 mg/kg.

`CNCC(=O)N1Cc2cccc3c2N(CC3)c2ccccc21` registered an ED50 greater than 20 mg/kg.

As for `CN(C)CCC(=O)N1Cc2cccc3c2N(CC3)c2ccccc21`, the ED50 is greater than 20 mg/kg.

Turning to `CNCCN1Cc2cccc3c2N(CC3)c2ccccc21.O=C(O)C(=O)O`, the median effective dose (ED50) was greater than 20 mg/kg.

`CNCCCN1c2ccccc2N2CCc3cccc(c32)C1C.Cl.Cl` (stereo unspecified) returned an ED50 of 9.5 mg/kg.

`CC1c2cccc3c2N(CC3)c2ccccc2N1C(=O)CCN1CCN(c2ccccc2)CC1` (stereo unspecified) gave a median effective dose (ED50) greater than 20 mg/kg.

In turn, `CCCNCCC(=O)N1c2ccccc2N2CCc3cccc(c32)C1C.Cl` (stereo unspecified) had an ED50 greater than 20 mg/kg.

Regarding `CN(C)CCC(=O)N1c2ccccc2N2CCc3cccc(c32)C1C1CCCCC1.Cl` (stereo unspecified), the ED50 is greater than 20 mg/kg.

Consider `Br.CC1c2cccc3c2N(CC3)c2ccccc2N1CCN(C)C` (stereo unspecified), for which the ED50 turned out to be 5 mg/kg.

Molecule `Br.Br.CCCNCCN1c2ccccc2N2CCc3cccc(c32)C1C` (stereo unspecified) gave an ED50 greater than 20 mg/kg.

`Br.Br.CNCCN1c2ccccc2N2CCc3cccc(c32)C1C` (stereo unspecified) had a 50% effective dose (ED50) of 8 mg/kg.

Turning to `CN(C)CCN1c2ccccc2N2CCc3cccc(c32)C1CCc1ccccc1.O=C(O)C(=O)O` (stereo unspecified), the ED50 is greater than 20 mg/kg.

`Br.Br.CNCCCN1Cc2cccc3c2N(CC3)c2ccccc21` showed a 50% effective dose (ED50) of 1.5 mg/kg.

`CNCCC(=O)N1c2ccccc2N2CCc3cccc(c32)C1C` (stereo unspecified) gave a 50% effective dose (ED50) of 4 mg/kg.

In the case of `CN(C)CC(=O)N1Cc2cccc3c2N(CC3)c2ccccc21`, the ED50 is greater than 20 mg/kg.

Consider `CCN(CC)CCC(=O)N1c2ccccc2N2CCc3cccc(c32)C1C` (stereo unspecified), for which the ED50 was greater than 20 mg/kg.

In turn, `CNCC(=O)N1c2ccccc2N2CCc3cccc(c32)C1C` (stereo unspecified) had a 50% effective dose (ED50) of 2 mg/kg.

In the case of `CC1c2cccc3c2N(CC3)c2ccccc2N1C(=O)CN(C)C` (stereo unspecified), it took a dose of 13.5 mg/kg to reach the 50% effect level (ED50).

In the case of `CC1c2cccc3c2N(CC3)c2ccccc2N1C(=O)CCCN(C)C.Cl` (stereo unspecified), the ED50 was greater than 20 mg/kg.

For `CC1c2cccc3c2N(CC3)c2ccccc2N1C(=O)CCN(C)C` (stereo unspecified), it took a dose of 16 mg/kg to reach the 50% effect level (ED50).

In turn, `CCCNCC(=O)N1c2ccccc2N2CCc3cccc(c32)C1C` (stereo unspecified) gave a 50% effective dose (ED50) greater than 20 mg/kg.

`CNCCCN1c2ccccc2CCc2ccccc21` [DESIPRAMINE] registered a 50% effective dose (ED50) of 1.5 mg/kg.

On to `CN(C)CCCN1Cc2cccc3c2N(CC3)c2ccccc21.Cl.Cl`, for which it took a dose of 16 mg/kg to reach the 50% effect level (ED50).
